From ChEMBL document CHEMBL5705905, “Pharmacological targeting of kinases MST1 and MST2 augments tissue repair and regeneration” (Sci Transl Med, 2016)
Calls of active or inactive are those of the source. The calls are words filed in the database; no cut-off is given here.

Assays:
[1] = target: Mitogen-activated protein kinase kinase kinase 1 (Homo sapiens) (UniProt Q13233); experiment: Inhibition of MAP3K1 (unknown origin) assessed as remaining activity at 1 uM by Kinome scan method relative to control
[2] = target: T1, Serine/threonine-protein kinase 4 (Homo sapiens, UniProt Q13043); experiment: Inhibition of recombinant His-tagged full-length MST1 (unknown origin) expressing in Escherichia coli assessed as MOB1a phosphorylation level incubated for 30 min in the presence of 30 uM ATP by immunoblot analysis
T1 sequence (Q13043 whole entry): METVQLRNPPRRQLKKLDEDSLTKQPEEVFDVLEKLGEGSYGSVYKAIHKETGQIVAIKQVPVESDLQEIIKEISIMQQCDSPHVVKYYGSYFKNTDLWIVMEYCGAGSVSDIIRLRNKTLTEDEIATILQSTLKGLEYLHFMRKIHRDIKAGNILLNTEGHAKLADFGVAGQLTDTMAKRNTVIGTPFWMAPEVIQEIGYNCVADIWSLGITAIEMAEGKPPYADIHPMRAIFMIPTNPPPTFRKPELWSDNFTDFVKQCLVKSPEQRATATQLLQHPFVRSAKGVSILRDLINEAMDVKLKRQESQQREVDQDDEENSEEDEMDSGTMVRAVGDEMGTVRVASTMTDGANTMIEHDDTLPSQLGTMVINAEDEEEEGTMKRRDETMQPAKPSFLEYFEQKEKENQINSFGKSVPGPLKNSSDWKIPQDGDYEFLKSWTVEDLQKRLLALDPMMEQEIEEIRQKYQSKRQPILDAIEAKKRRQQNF

[3] = target: Serine/threonine-protein kinase N1 (Homo sapiens) (UniProt Q16512); experiment: Inhibition of PKN1 (unknown origin) assessed as remaining activity at 1 uM by Kinome scan method relative to control
[4] = target: Receptor-interacting serine/threonine-protein kinase 2 (Homo sapiens) (UniProt O43353); experiment: Inhibition of RIPK2 (unknown origin) assessed as remaining activity at 1 uM by Kinome scan method relative to control
[5] = target: Cyclin-dependent kinase 9 (Homo sapiens) (UniProt P50750); experiment: Inhibition of CDK9 (unknown origin) assessed as remaining activity at 1 uM by Kinome scan method relative to control
In short: (§1)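 Active-site-dependent competition-binding profiling (KINOMEscan) at 1 μM against a 468-kinase panel; compound supplied from a 10 mM DMSO stock. Read-out is ctrl% = (test signal − positive control signal)/(negative control signal − positive control signal) × 100. DMSO is the negative control (100%) and a control compound the positive control (0%). Lower ctrl% means tighter binding.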

[6] = target: Phosphatidylinositol 4-phosphate 5-kinase type-1 alpha (Homo sapiens) (UniProt Q99755); experiment: Inhibition of PIP5K1A (unknown origin) assessed as remaining activity at 1 uM by Kinome scan method relative to control
[7] = Toxicity in APAP induced liver injury in mouse assessed as cancer cell growth at 1 mg/kg, ip administered for > 10 months; assay type: organism-based; conditions: in vivo, 7300 h
[8] = target: Mitogen-activated protein kinase kinase kinase 19 (Homo sapiens) (UniProt Q56UN5); experiment: Inhibition of YSK4 (unknown origin) assessed as remaining activity at 1 uM by Kinome scan method relative to control
[9] = target: Tyrosine-protein kinase ABL1 (Homo sapiens, UniProt P00519, Q252H); experiment: Binding affinity to phosphorylated ABL1 Q252H mutant (unknown origin) assessed as dissociation constant
[10] = target: MAP kinase-interacting serine/threonine-protein kinase 1 (Homo sapiens) (UniProt Q9BUB5); experiment: Inhibition of MKNK1 (unknown origin) assessed as remaining activity at 1 uM by Kinome scan method relative to control
[11] = target: Mitogen-activated protein kinase kinase kinase 2 (Homo sapiens, UniProt Q9Y2U5); experiment: Binding affinity to MAP3K2 (unknown origin) assessed as dissociation constant
[12] = test system: Mus musculus; experiment: Protection against APAP induced liver injury in mouse assessed as continual expansion of centrilobular necrotic lesions at 1 mg/kg, ip administered at 2.5 hrs by H&E staining; assay type: functional, organism-based
[13] = target: Serine/threonine-protein kinase Sgk3 (Homo sapiens) (UniProt Q96BR1); experiment: Inhibition of SGK3 (unknown origin) assessed as remaining activity at 1 uM by Kinome scan method relative to control
[14] = target: Tyrosine-protein kinase Blk (Homo sapiens) (UniProt P51451); experiment: Inhibition of BLK (unknown origin) assessed as remaining activity at 1 uM by Kinome scan method relative to control
In short: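 Active-site-dependent competition-binding (KINOMEscan) panel of 468 kinases, test compound at 1 μM (from a 10 mM DMSO stock). Read-out is ctrl% = (test signal − positive control signal)/(negative control signal − positive control signal) × 100. DMSO is the negative control (100%) and a control compound is the positive control (0%). Lower ctrl% means tighter binding.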

[15] = target: Receptor tyrosine-protein kinase erbB-3 (Homo sapiens) (UniProt P21860); experiment: Inhibition of ERBB3 (unknown origin) assessed as remaining activity at 1 uM by Kinome scan method relative to control
[16] = target: Casein kinase II subunit alpha' (Homo sapiens) (UniProt P19784); experiment: Inhibition of CSNK2A2 (unknown origin) assessed as remaining activity at 1 uM by Kinome scan method relative to control; in short: as §1
[17] = test system: Tyrosine-protein kinase ABL1 (Homo sapiens), P00519 [F317L]; experiment: Inhibition of phosphorylated ABL1 F317L mutant (unknown origin) assessed as remaining activity at 1 uM by Kinome scan method relative to control
[18] = target: Muscle, skeletal receptor tyrosine-protein kinase (Homo sapiens) (UniProt O15146); experiment: Inhibition of MUSK (unknown origin) assessed as remaining activity at 1 uM by Kinome scan method relative to control
[19] = test system: Mus musculus; experiment: Protection against human hepatocyte transplanted FRG mouse assessed as increase in FAH level at 1 mg/kg, ip administrated once a daily for 28 days by H&E staining based immunohistochemical analysis; assay type: functional, organism-based; conditions: Liver, time 28.0 day
[20] = test system: Mast/stem cell growth factor receptor Kit (Homo sapiens), P10721 [A829P]; experiment: Inhibition of KIT A829P mutant (unknown origin) assessed as remaining activity at 1 uM by Kinome scan method relative to control
[21] = target: cAMP-dependent protein kinase catalytic subunit PRKX (Homo sapiens) (UniProt P51817); experiment: Inhibition of PRKX (unknown origin) assessed as remaining activity at 1 uM by Kinome scan method relative to control
[22] = target: Serine/threonine-protein kinase RIO2 (Homo sapiens) (UniProt Q9BVS4); experiment: Inhibition of RIOK2 (unknown origin) assessed as remaining activity at 1 uM by Kinome scan method relative to control
[23] = target: Phosphatidylinositol 4,5-bisphosphate 3-kinase catalytic subunit gamma isoform (Homo sapiens, UniProt P48736); experiment: Inhibition of PIK3CG (unknown origin) assessed as remaining activity at 1 uM by Kinome scan method relative to control
[24] = target: Cyclin-dependent kinase 11B (Homo sapiens) (UniProt P21127); experiment: Inhibition of CDC2L1 (unknown origin) assessed as remaining activity at 1 uM by Kinome scan method relative to control; in short: as §1

Sequence of cAMP-dependent protein kinase catalytic subunit PRKX (Homo sapiens) (P51817 whole entry): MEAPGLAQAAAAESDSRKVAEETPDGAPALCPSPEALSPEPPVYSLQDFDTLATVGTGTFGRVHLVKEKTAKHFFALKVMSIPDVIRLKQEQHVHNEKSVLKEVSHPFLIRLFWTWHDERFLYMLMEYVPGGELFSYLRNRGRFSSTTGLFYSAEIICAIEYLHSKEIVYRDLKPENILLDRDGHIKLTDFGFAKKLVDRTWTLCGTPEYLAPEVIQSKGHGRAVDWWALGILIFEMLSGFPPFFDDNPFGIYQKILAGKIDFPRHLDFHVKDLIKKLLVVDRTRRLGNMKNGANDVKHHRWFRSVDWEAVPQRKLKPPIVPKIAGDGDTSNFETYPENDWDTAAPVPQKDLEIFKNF
Sequence of Phosphatidylinositol 4,5-bisphosphate 3-kinase catalytic subunit gamma isoform (P48736 whole entry, looked up, canonical isoform): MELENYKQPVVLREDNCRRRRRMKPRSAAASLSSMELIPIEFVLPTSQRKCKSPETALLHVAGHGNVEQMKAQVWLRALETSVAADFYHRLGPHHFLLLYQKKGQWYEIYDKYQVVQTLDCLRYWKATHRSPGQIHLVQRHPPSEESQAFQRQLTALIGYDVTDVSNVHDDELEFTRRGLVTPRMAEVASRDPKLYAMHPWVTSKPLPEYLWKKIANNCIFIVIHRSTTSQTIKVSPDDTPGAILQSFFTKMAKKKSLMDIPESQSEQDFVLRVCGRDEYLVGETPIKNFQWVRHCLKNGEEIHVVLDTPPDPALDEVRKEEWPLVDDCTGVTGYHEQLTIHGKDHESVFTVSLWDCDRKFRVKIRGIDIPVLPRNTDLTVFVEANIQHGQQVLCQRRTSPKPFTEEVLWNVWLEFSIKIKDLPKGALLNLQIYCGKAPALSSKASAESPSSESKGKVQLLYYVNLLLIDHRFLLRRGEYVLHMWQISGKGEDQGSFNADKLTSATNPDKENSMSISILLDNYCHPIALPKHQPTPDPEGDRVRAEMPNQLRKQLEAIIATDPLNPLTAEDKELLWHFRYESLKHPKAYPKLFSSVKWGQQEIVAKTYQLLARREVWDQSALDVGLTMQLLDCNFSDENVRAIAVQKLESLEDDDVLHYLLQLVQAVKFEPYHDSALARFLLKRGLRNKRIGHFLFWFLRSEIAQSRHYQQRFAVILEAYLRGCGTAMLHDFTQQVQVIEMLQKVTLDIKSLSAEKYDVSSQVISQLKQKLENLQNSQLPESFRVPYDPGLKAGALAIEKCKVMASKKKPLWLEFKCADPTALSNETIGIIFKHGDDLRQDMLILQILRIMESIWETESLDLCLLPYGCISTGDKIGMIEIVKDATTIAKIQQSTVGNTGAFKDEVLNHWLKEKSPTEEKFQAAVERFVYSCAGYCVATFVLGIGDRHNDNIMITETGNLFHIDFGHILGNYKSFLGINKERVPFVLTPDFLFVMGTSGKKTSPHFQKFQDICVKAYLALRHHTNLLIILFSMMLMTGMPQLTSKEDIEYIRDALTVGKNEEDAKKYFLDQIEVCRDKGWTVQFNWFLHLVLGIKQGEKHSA
Sequence of Mitogen-activated protein kinase kinase kinase 19 (Homo sapiens) (Q56UN5 whole entry): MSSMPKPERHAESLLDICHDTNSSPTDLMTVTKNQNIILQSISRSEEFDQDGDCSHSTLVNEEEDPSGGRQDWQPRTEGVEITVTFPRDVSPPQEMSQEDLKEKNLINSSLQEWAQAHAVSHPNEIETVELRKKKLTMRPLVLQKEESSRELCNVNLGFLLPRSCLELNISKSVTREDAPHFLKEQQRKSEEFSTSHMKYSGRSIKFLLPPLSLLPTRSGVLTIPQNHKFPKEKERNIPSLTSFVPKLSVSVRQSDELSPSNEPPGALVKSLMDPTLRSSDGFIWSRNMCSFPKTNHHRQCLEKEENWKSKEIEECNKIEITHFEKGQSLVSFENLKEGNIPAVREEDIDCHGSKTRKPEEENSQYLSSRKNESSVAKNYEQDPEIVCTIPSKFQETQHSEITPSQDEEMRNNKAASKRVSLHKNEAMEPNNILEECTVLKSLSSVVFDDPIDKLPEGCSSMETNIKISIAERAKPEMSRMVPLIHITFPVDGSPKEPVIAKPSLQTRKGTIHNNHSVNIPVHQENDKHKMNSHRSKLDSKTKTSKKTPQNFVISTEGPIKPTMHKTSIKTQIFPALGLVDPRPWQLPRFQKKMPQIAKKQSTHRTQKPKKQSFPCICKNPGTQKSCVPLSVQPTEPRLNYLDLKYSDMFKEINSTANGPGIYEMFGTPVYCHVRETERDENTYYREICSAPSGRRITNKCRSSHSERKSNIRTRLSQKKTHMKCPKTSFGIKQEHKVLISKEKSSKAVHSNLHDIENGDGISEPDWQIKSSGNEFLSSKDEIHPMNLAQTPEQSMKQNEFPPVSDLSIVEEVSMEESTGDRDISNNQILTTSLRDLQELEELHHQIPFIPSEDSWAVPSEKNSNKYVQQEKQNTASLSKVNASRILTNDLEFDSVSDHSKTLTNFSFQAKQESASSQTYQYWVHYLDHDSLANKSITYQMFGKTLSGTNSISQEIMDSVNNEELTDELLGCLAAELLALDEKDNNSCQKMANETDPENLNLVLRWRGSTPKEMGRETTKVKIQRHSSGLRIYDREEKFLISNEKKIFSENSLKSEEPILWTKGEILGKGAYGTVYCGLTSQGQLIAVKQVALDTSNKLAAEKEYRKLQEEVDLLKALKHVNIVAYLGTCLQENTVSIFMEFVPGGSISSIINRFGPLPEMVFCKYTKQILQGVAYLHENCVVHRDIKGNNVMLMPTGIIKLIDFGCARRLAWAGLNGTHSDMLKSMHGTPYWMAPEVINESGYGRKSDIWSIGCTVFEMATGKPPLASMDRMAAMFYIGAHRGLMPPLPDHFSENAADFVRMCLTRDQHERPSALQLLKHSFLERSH
Sequence of Cyclin-dependent kinase 9 (Homo sapiens) (P50750 whole entry): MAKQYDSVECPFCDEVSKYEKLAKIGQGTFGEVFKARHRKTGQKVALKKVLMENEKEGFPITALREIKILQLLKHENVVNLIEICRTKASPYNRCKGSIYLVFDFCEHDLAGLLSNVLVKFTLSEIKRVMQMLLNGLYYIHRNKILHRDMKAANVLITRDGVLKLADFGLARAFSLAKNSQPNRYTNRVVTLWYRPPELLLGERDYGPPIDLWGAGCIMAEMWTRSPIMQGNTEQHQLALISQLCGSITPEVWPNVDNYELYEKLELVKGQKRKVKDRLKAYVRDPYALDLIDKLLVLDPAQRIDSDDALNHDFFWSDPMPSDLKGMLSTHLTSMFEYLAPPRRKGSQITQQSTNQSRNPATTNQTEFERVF
Sequence of Phosphatidylinositol 4-phosphate 5-kinase type-1 alpha (Homo sapiens) (Q99755 whole entry): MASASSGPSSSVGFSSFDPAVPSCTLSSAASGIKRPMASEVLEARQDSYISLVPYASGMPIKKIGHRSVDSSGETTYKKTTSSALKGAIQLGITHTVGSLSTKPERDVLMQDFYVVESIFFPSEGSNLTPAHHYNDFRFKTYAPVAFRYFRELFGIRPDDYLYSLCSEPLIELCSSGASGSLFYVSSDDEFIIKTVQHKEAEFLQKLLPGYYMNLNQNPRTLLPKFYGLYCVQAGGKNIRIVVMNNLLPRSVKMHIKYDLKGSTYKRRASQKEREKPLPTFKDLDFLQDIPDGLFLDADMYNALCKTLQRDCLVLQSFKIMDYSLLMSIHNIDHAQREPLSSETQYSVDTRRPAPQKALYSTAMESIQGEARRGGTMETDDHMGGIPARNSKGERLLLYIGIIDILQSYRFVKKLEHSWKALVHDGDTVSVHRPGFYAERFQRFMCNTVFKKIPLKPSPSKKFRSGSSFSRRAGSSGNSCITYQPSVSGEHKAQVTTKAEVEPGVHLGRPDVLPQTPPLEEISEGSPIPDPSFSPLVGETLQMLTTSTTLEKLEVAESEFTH
Sequence of Mitogen-activated protein kinase kinase kinase 2 (Q9Y2U5 whole entry): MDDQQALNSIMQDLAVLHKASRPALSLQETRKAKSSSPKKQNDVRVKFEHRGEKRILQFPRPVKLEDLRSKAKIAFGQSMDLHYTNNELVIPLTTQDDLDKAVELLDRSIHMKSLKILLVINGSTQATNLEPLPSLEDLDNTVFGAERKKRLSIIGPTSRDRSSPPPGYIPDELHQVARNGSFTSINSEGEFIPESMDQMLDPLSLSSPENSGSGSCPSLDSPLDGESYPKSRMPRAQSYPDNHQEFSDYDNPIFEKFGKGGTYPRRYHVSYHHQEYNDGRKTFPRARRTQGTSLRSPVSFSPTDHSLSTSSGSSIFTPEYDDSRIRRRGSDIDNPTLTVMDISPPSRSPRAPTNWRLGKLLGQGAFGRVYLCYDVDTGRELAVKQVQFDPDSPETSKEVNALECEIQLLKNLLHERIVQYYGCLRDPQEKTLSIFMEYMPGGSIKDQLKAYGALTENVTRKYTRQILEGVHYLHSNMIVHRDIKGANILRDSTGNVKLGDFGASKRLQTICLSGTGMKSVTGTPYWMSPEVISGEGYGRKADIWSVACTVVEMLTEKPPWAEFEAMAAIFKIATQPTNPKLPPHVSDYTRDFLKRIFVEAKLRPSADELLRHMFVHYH
Sequence of Serine/threonine-protein kinase RIO2 (Homo sapiens) (Q9BVS4 whole entry, looked up, canonical isoform): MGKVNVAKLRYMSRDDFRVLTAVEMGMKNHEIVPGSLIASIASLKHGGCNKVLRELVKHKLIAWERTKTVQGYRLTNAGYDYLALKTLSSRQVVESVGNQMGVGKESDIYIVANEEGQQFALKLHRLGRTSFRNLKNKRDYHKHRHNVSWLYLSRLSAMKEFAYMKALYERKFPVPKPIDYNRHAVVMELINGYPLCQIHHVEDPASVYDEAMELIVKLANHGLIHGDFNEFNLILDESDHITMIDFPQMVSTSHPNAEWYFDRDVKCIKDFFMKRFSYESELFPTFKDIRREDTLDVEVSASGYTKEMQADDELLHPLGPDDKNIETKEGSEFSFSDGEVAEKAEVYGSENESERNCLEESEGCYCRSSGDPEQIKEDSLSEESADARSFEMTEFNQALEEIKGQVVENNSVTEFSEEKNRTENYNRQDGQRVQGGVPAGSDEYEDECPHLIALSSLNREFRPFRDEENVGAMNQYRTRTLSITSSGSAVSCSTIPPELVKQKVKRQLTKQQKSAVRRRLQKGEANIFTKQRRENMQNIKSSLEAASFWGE

CN1C(=O)c2sccc2N(C)c2nc(Nc3ccc(S(N)(=O)=O)cc3)ncc21
Activity [1]: 48%
IC50 [2]: 378 nM
Activity [3]: 100%
Activity [4]: 100%
Activity [5]: 84%
Activity [6]: 100%
Activity [7]: Non-Toxic
Activity [8]: 42%
Kd [9]: 24 nM
Activity [10]: 100%
Kd [11]: 19 nM
Activity [12]: Active
Activity [13]: 87%
Activity [14]: 96%
Activity [15]: 98%
Activity [16]: 97%
Activity [17]: 14%
Activity [18]: 100%
Activity [19]: Active
Activity [20]: 91%
Activity [21]: 100%
Activity [22]: 95%
Activity [23]: 0.15%
Activity [24]: 85%
